Assay results reported in ChEMBL document CHEMBL1150161, “New taxane diterpenoids from the leaves and twigs of Taxus sumatrana” (J Nat Prod, 2002).
≈ marks a conversion by molar mass, not a printed value.

Assays:
[1] = test system: KB; assay: Cytotoxicity against human KB cells after 72 hrs by methylene blue assay; assay type: functional, cell-based
Summary of the method: (§1)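 Cells kept in RPMI-1640 at 37 °C under 5% CO2, seeded at 2880 cells/well and left 3 h before sample or standard drug was added. Samples prepared at 1, 10, 40 and 100 µg/mL (stock, not final). Incubated 37 °C for 3 days. Cells then fixed in 10% formaldehyde/0.9% saline, stained with methylene blue in borate buffer, and eluted with EtOH–0.1 M HCl (1:1). Read at A650. IC50 is the concentration giving 50% absorbance reduction versus untreated cells.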

[2] = Cytotoxicity against human HEPA 59T/VGH cells after 72 hrs by methylene blue assay; assay type: functional, cell-based; summary of the method: as §1

Structure (SMILES)	IC50 [1]	IC50 [2]
CC(=O)O[C@H]1C2[C@@](C)([C@@H](O)C[C@H]3OC[C@@]23OC(C)=O)[C@@H](O)[C@H](O)C2=C(C)[C@@H](O)C[C@]21C(C)(C)O (some centres not stated) [TAXUMAIROL Q]	16.2 µg/mL (≈ 33.5 µM)	14.5 µg/mL (≈ 30 µM)
CC(=O)O[C@H]1C[C@@]23C(=C1C)[C@@](O)(C(=O)OC2(C)C)[C@]1(C)[C@@H](OC(C)=O)C[C@H]2OC[C@@]2(OC(C)=O)[C@H]1[C@@H]3OC(=O)c1ccccc1	8.96 µg/mL (≈ 14.3 µM)	3.09 µg/mL (≈ 4.93 µM)
CC(=O)O[C@@]12CO[C@@H]1C[C@H](O)[C@]1(C)[C@@H]2[C@H](OC(=O)c2ccccc2)[C@]23C[C@H](O)C(C)=C2[C@@]1(O)C(=O)OC3(C)C [WALLIFOLIOL]	0.56 µg/mL (≈ 1.03 µM)	0.1 µg/mL (≈ 0.184 µM)
CC(=O)O[C@H]1C[C@H]2OC[C@@]2(OC(C)=O)[C@H]2[C@H](OC(C)=O)[C@]3(C(C)(C)O)C[C@H](OC(=O)c4ccccc4)C(C)=C3[C@@H](OC(=O)c3ccccc3)[C@H](OC(C)=O)[C@]12C	9.69 µg/mL (≈ 12.5 µM)	> 20 µg/mL
C=C1[C@@H](O)C[C@H](OC(C)=O)[C@]2(C)[C@@H](OC(C)=O)[C@H](OC(C)=O)C3=C(C)C(=O)C[C@@H]([C@@H](OC(C)=O)[C@H]12)C3(C)C [TAXUSPINE F]	16.9 µg/mL (≈ 31.6 µM)	3.31 µg/mL (≈ 6.19 µM)
CC(=O)O[C@H]1C[C@]2(C(C)(C)O)C(=C1C)[C@@H](OC(C)=O)[C@H](OC(C)=O)[C@@]1(C)[C@@H](OC(C)=O)C[C@H]3OC[C@@]3(OC(C)=O)[C@H]1[C@@H]2OC(C)=O	4.92 µg/mL (≈ 7.54 µM)	6.02 µg/mL (≈ 9.22 µM)
CO[C@@]12[C@H](COC(N)=O)C3=C(C(=O)C(C)=C(N)C3=O)N1C[C@@H]1N[C@@H]12 [MITOMYCIN]	0.01 µg/mL (≈ 0.0299 µM)	0.01 µg/mL (≈ 0.0299 µM)
CC(=O)O[C@H]1C(=O)[C@@]2(C)[C@H]([C@H](OC(=O)c3ccccc3)[C@]3(O)C[C@H](OC(=O)[C@H](O)[C@@H](NC(=O)c4ccccc4)c4ccccc4)C(C)=C1C3(C)C)[C@]1(OC(C)=O)CO[C@@H]1C[C@@H]2O [PACLITAXEL]	0.001 µg/mL (≈ 0.00117 µM)	0.001 µg/mL (≈ 0.00117 µM)
CC(=O)O[C@@]12CO[C@@H]1C[C@H](OC(=O)c1ccccc1)[C@]1(C)[C@@H]2[C@H](OC(=O)c2ccccc2)[C@]23C[C@H](OC(=O)c4ccccc4)C(C)=C2[C@@]1(O)C(=O)OC3(C)C	15.4 µg/mL (≈ 20.6 µM)	4.83 µg/mL (≈ 6.43 µM)
CC(=O)O[C@H]1C[C@@]2(O)[C@H]3OC[C@]4(O)[C@@H](OC(C)=O)C[C@H](OC(=O)c5ccccc5)[C@](C)([C@H]34)[C@@H](OC(=O)c3ccccc3)[C@H](OC(C)=O)C(=C1C)C2(C)C	12.8 µg/mL (≈ 17.4 µM)	7.02 µg/mL (≈ 9.55 µM)
CC(=O)O[C@H]1C[C@@]23C(=C1C)[C@@](O)(C(=O)OC2(C)C)[C@@]1(C)[C@H]([C@@H]3OC(=O)c2ccccc2)[C@]2(OC(C)=O)CO[C@@H]2C[C@@H]1O	2.91 µg/mL (≈ 4.98 µM)	13.9 µg/mL (≈ 23.8 µM)
